Measurements: ChEMBL document CHEMBL1629583, “Establishment of in vitro susceptibility testing methodologies and comparative activities of piperacillin in combination with the penem {beta}-lactamase inhibitor BLI-489” (2009)

How the values were obtained:
Type in all cases: functional
[1] = system: Staphylococcus aureus; assay: Antimicrobial activity against methicillin-susceptible Staphylococcus aureus clinical isolate after 18 to 22 hrs by broth microdilution method in presence of beta-lactamase inhibitor Tazobactam
Summary of the method: (§1)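 CLSI broth microdilution of piperacillin-tazobactam in Mueller-Hinton II broth with serial dilutions. Inoculum was 10^5 CFU/ml. Incubation was 18 to 22 h at 35°C in ambient air. MIC was read as the lowest concentration giving complete inhibition of growth visible to the unaided eye.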

[2] = system: Citrobacter freundii; assay: Antimicrobial activity against AmpC beta-lactamase-producing Citrobacter freundii clinical isolate after 18 to 22 hrs by broth microdilution method in presence of beta-lactamase inhibitor BLI-489
Summary of the method: (§2)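 CLSI broth microdilution in Mueller-Hinton II broth. Piperacillin serial dilutions were combined with BLI-489 held constant at 4 μg/ml. Inoculum was 10^5 CFU/ml. Plates were incubated 18 to 22 h at 35°C in ambient air. MIC was the lowest concentration completely inhibiting growth seen by the unaided eye. Piperacillin-tazobactam interpretive criteria were applied.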

[3] = system: Parvimonas micra; assay: Antimicrobial activity against Peptostreptococcus micros clinical isolate after 18 to 22 hrs by broth microdilution method in presence of beta-lactamase inhibitor Tazobactam
[4] = system: Pseudomonas aeruginosa; assay: Antimicrobial activity against Pseudomonas aeruginosa clinical isolate after 18 to 22 hrs by broth microdilution method in presence of beta-lactamase inhibitor BLI-489
Summary of the method: (§3)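 CLSI broth microdilution in Mueller-Hinton II broth. Serial dilutions of piperacillin were tested with BLI-489 held at a constant 4 μg/ml. Inoculum was 10^5 CFU/ml. Plates were incubated 18 to 22 h at 35°C in ambient air. MIC was the lowest concentration giving complete growth inhibition by unaided eye.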

[5] = system: Enterococcus durans; assay: Antimicrobial activity against Enterococcus durans clinical isolate after 18 to 22 hrs by broth microdilution method in presence of beta-lactamase inhibitor Tazobactam
Summary of the method: (§4)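 Piperacillin-tazobactam was tested on recent clinical isolates by CLSI broth microdilution in Mueller-Hinton II broth, with tazobactam at constant 4 μg/ml. Wells held 10^5 CFU/ml and were incubated 18 to 22 h at 35°C in ambient air. MIC was the lowest concentration with no growth visible to the unaided eye.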

[6] = system: Escherichia coli; assay: Antimicrobial activity against AmpC beta-lactamase-producing Escherichia coli clinical isolate after 18 to 22 hrs by broth microdilution method in presence of beta-lactamase inhibitor BLI-489; summary of the method: as §2
[7] = system: Klebsiella pneumoniae; assay: Antimicrobial activity against AmpC- producing Klebsiella pneumoniae clinical isolate after 18 to 22 hrs by broth microdilution method in presence of beta-lactamase inhibitor BLI-489; summary of the method: as §2
[8] = system: Citrobacter koseri; assay: Antimicrobial activity against Citrobacter koseri clinical isolate after 18 to 22 hrs by broth microdilution method in presence of beta-lactamase inhibitor Tazobactam; summary of the method: as §4
[9] = system: Serratia marcescens; assay: Antimicrobial activity against Serratia marcescens clinical isolate after 18 to 22 hrs by broth microdilution method in presence of beta-lactamase inhibitor BLI-489; summary of the method: as §3
[10] = system: Bacteroides uniformis; assay: Antimicrobial activity against Bacteroides uniformis clinical isolate after 18 to 22 hrs by broth microdilution method in presence of beta-lactamase inhibitor BLI-489
[11] = system: Streptococcus pneumoniae; assay: Antimicrobial activity against penicillin-susceptible Streptococcus pneumoniae clinical isolate after 18 to 22 hrs by broth microdilution method in presence of beta-lactamase inhibitor BLI-489
Summary of the method: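 Streptococci were tested by CLSI broth microdilution in Mueller-Hinton II broth plus 5% lysed horse blood. Piperacillin was serially diluted with BLI-489 fixed at a constant 4 μg/ml. Inoculum was 10^5 CFU/ml, with 18 to 22 h at 35°C in ambient air. MIC was the lowest concentration completely inhibiting growth by eye.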

[12] = system: Acinetobacter haemolyticus; assay: Antimicrobial activity against Acinetobacter haemolyticus clinical isolate after 18 to 22 hrs by broth microdilution method in presence of beta-lactamase inhibitor BLI-489; summary of the method: as §2
[13] = system: Stenotrophomonas maltophilia; assay: Antimicrobial activity against Stenotrophomonas maltophilia clinical isolate after 18 to 22 hrs by broth microdilution method in presence of beta-lactamase inhibitor Tazobactam
Summary of the method: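 Piperacillin-tazobactam was tested by CLSI broth microdilution in Mueller-Hinton II broth against clinical isolates. Inoculum was 10^5 CFU/ml, with 18 to 22 h incubation at 35°C in ambient air. MIC was read as the lowest concentration completely inhibiting visible growth.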

[14] = system: Parvimonas micra; assay: Antimicrobial activity against Peptostreptococcus micros clinical isolate after 18 to 22 hrs by broth microdilution method in presence of beta-lactamase inhibitor BLI-489
[15] = system: Clostridium perfringens; assay: Antimicrobial activity against Clostridium perfringens clinical isolate after 18 to 22 hrs by broth microdilution method in presence of beta-lactamase inhibitor BLI-489
[16] = system: Moraxella catarrhalis; assay: Antimicrobial activity against Moraxella catarrhalis clinical isolate after 18 to 22 hrs by broth microdilution method in presence of beta-lactamase inhibitor BLI-489; summary of the method: as §3
[17] = system: Streptococcus pyogenes; assay: Antimicrobial activity against Streptococcus pyogenes clinical isolate after 18 to 22 hrs by broth microdilution method in presence of beta-lactamase inhibitor BLI-489
Summary of the method: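 Streptococci were tested by CLSI broth microdilution in Mueller-Hinton II broth plus 5% lysed horse blood. Piperacillin dilutions contained a constant 4 μg/ml BLI-489. Inoculum was 10^5 CFU/ml, incubated 18 to 22 h at 35°C in air. MIC was the lowest concentration with no visible growth.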

[18] = system: Bacteroides thetaiotaomicron; assay: Antimicrobial activity against Bacteroides thetaiotaomicron clinical isolate after 18 to 22 hrs by broth microdilution method in presence of beta-lactamase inhibitor BLI-489
[19] = system: Klebsiella pneumoniae; assay: Antimicrobial activity against class A extended spectrum beta-lactamase- producing Klebsiella pneumoniae clinical isolate after 18 to 22 hrs by broth microdilution method in presence of beta-lactamase inhibitor Tazobactam; summary of the method: as §1
[20] = system: Staphylococcus aureus; assay: Antimicrobial activity against methicillin-resistant Staphylococcus aureus clinical isolate after 18 to 22 hrs by broth microdilution method in presence of beta-lactamase inhibitor Tazobactam
Summary of the method: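 CLSI broth microdilution in Mueller-Hinton II broth. Antibiotic in serial dilution with the β-lactamase inhibitor held at a constant 4 μg/ml. Inoculum 10^5 CFU/ml. Incubated 18 to 22 h at 35°C in ambient air.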

[21] = system: Enterobacter cloacae; assay: Antimicrobial activity against AmpC beta-lactamase-producing Enterobacter cloacae clinical isolate after 18 to 22 hrs by broth microdilution method in presence of beta-lactamase inhibitor BLI-489; summary of the method: as §2

## CCN1CCN(C(=O)N[C@@H](C(=O)N[C@@H]2C(=O)N3[C@@H]2SC(C)(C)[C@@H]3C(=O)O)c2ccccc2)C(=O)C1=O [PIPERACILLIN]
[1]
  MIC50: 1 µg/mL
  MIC90: 2 µg/mL
[2]
  MIC50: 4 µg/mL
  MIC90: 64 µg/mL
[3]
  MIC50: 0.03 µg/mL
  MIC90: 0.25 µg/mL
[4]
  MIC50: 8 µg/mL
  MIC90: 64 µg/mL
[5]
  MIC50: 4 µg/mL
  MIC90: 16 µg/mL
[6]
  MIC50: 2 µg/mL
  MIC90: 16 µg/mL
[7]
  MIC50: 16 µg/mL
  MIC90: > 128 µg/mL
[8]
  MIC50: 2 µg/mL
  MIC90: 16 µg/mL
[9]
  MIC50: 1 µg/mL
  MIC90: 4 µg/mL
[10]
  MIC50: 4 µg/mL
  MIC90: 8 µg/mL
[11]
  MIC: ≤ 0.004 µg/mL
  MIC50: ≤ 0.004 µg/mL
  MIC90: ≤ 0.004 µg/mL
[12]
  MIC50: 4 µg/mL
  MIC90: 16 µg/mL
[13]
  MIC: > 128 µg/mL
  MIC50: > 128 µg/mL
  MIC90: > 128 µg/mL
[14]
  MIC: ≤ 0.015 µg/mL
  MIC50: ≤ 0.015 µg/mL
  MIC90: ≤ 0.015 µg/mL
[15]
  MIC: ≤ 0.015 µg/mL
  MIC50: ≤ 0.015 µg/mL
  MIC90: ≤ 0.015 µg/mL
[16]
  MIC: ≤ 0.004 µg/mL
  MIC50: ≤ 0.004 µg/mL
  MIC90: 0.015 µg/mL
[17]
  MIC: ≤ 0.004 µg/mL
  MIC50: ≤ 0.004 µg/mL
  MIC90: ≤ 0.004 µg/mL
[18]
  MIC50: 16 µg/mL
  MIC90: 16 µg/mL
[19]
  MIC50: 32 µg/mL
  MIC90: > 128 µg/mL
[20]
  MIC50: 64 µg/mL
[21]
  MIC50: 2 µg/mL
  MIC90: 8 µg/mL
